Assay outcomes deposited in PubChem BioAssay by several laboratories.
CHOP inh – inhibitors of CHOP induction in ER stress response; CHO-K1 CHOP-promoter luciferase, tunicamycin-induced, 15-18 h; inhibition, % at 10 µM; 3.8% of 220,000 active; AID 2732;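 active = compounds that reduced the stress-induced luciferase reporter signal by more than about 70% of percent inhibition, limit read from the data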
Bfl-1 A1 inh – inhibitors of the anti-apoptotic protein A1, read as caspase activation | AID 2462 | caspase activation, % (test concentration not listed) | 0.066% of 330,000 active | MEF A1-2A-BIM cells, Caspase-Glo 3/7 luminescence, 3 h; percent of clofoctol response, vehicle zero;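 active = over half of replicate activation scores above 10%, or exactly half above 10 with the replicate mean above 10; inconclusive = replicate mean below 10 yet half the replicates above 10; inactive = over half of replicates below 10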
UPR XBP1 act – adaptive UPR (XBP1) activation; CHO-XBP1 luciferase reporter, IRE1-XBP1 UPR activation, luminescence; percent of tunicamycin response, DMSO as zero; AID 463104; activation, % at 20 µM; 0.33% of 330,000 active;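 active = versus positive control, 20 µM dose yields 30% or more activation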
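Assay system: CHO-XBP1 luciferase reporter cells; Schedule: 6 h treatment, 37 °C; Detection: glow luminescence from Steady-Glo reagent; Benchmarks: high control tunicamycin 10 µg/mL final, low control DMSO vehicle only.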
CHOP UPR activ – apoptotic UPR (CHOP) activation. CHO-CHOP luciferase reporter, luminescence; percent of tunicamycin response over DMSO baseline. activation, % at 10 µM. 0.34% of 330,000 active;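 active = at 10 µM dose, activation of 40% or more, normalized to positive control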
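System: CHO CHOP reporter cells. Amount: 500 cells per well. Buffer or medium: F12 medium, 10% FBS. Compound dosing: one dose, 10 µM in 0.5% DMSO. Incubation: 6 h compound exposure at 37 °C after overnight seeding. Technique: Steady-Glo luciferase luminescence. Benchmarks: tunicamycin and DMSO controls.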
Hits are given with their value; – = inactive; ? = inconclusive; · = no result shown. Only a selection was taken, and hits are over-represented in it overall.

SMILES	CHOP inh	Bfl-1 A1 inh	UPR XBP1 act	CHOP UPR activ
O=C(CCCCn1c(=O)[nH]c2ccsc2c1=O)NCc1cccnc1	–	–	–	–
C1=C(CCNc2ncnc3c2[nH]c2ccccc23)CCCC1	80	–	·	·
O=C(N/N=C/c1ccc(O)cc1)c1[nH]c2ccc(Br)cc2c1-c1ccccc1	–	–	–	–
Cc1ccc(-c2nnn(CC(=O)N(c3cccc(F)c3)C(C(=O)NC(C)(C)C)c3ccco3)n2)o1 (configuration not stated)	95	–	–	–
Cc1ccc(NC(=O)CN2C(=O)NC(C)(C3CC3)C2=O)c([N+](=O)[O-])c1 (configuration not stated)	·	–	–	–
NC(=O)CC(NC(=O)c1ccccc1)c1ccc(N2CCN(c3ccccc3)CC2)c([N+](=O)[O-])c1 (configuration not stated)	·	–	–	–
O=C(CSc1nnc2ccccn12)Nc1cccc(-c2nc3ccccc3s2)c1	93	–	–	–
Cc1cc(C(=O)N/N=C/c2cc(Br)cc(Br)c2OC(=O)c2ccccc2)n[nH]1	81	–	–	–
Cc1cccc(NC(=O)Cn2c(O)c(N=NC(=O)c3ccccc3O)c3ccccc32)c1	83	–	–	–
Cc1cc(C(=O)CSc2ncnc3ccccc23)c(C)n1C1CC1	·	–	–	–
COc1ccc(NC(=O)c2cc(C)no2)cc1OC	·	–	–	–
N#Cc1ccc(/C=C(\C(=O)C(=O)O)c2ccc3ccccc3n2)cc1	–	–	–	–
Cc1nc(-c2cccnc2)sc1C(=O)Nc1cccc(C(F)(F)F)c1	82.7	·	–	–
O=C(Nc1cccc(C(F)(F)F)c1)c1ccccc1NC(=O)C1CCCCC1	94.5	–	–	–
Cc1ccc2nc(NC(=O)CCCc3nc4ccccc4s3)sc2c1	–	–	–	–
COc1ccc2nc(NC(=O)c3sc4nc(C)cc(C)c4c3N)sc2c1	73.9	–	–	–
Cc1ccc(S(=O)(=O)Nc2ccccc2C(=O)Nc2nc(-c3ccc(F)cc3)cs2)cc1	–	–	–	–
COc1ccc(CCNC(=O)CCS(=O)(=O)c2cccc3nsnc23)cc1OC	78.0	–	–	–
O=C(O)c1nn(CC(=O)N2CCN(c3ccccc3)CC2)c(=O)c2ccccc12	·	–	–	–
COC(=O)Cn1c(CN(Cc2ccccc2)Cc2ccccc2)nc2c1c(=O)[nH]c(=O)n2C	–	–	–	–
CC(C)COc1ccc(C/C(N)=N/n2cnnc2)cc1	–	–	–	–
Cc1cc(C(=O)CSc2nnc3ccccn23)c(C)n1-c1ccccc1	73	–	–	–
CCCCn1c(C)cc(C)c(S(=O)(=O)c2ccccc2C)c1=O	94	–	–	–
O=C(N/N=C/c1c[nH]c2ccccc12)c1[nH]c2ccc(Br)cc2c1-c1ccccc1	92	·	·	·
O=C(Cn1nnc(-c2ccc(Cl)cc2)n1)NCC1CCCCC1	90	–	–	–
SMILES	CHOP inh	Bfl-1 A1 inh	UPR XBP1 act	CHOP UPR activ
CCOC(=O)c1cnc2c(OC)cccc2c1N1CCN(c2ccccc2OC)CC1	–	–	–	–
COc1ccc(CN(C(=O)c2ccco2)c2ccc(Br)cc2)cc1OC	–	–	–	–
CCC(=O)OCCNc1cc(SCCC(=O)OC)c2nonc2c1[N+](=O)[O-]	–	–	–	–
COC(=O)c1c(NC(=O)c2ccco2)sc2c1CCN(C(C)=O)C2	·	–	–	–
COc1cc(C(=O)OCc2ccc(C)cc2)cc(NC(=O)c2cccs2)c1OC	–	–	–	–
O=C(Nc1ccccc1N1CCCCC1)c1cnccn1	80	–	–	–
COc1cc(SC)ccc1C(=O)Nc1ccc(Cl)cn1	86	–	–	–
O=C1c2ccccc2C(=O)N1CCc1csc(-c2cccc(F)c2)n1	81.8	–	–	–
CCOC(=O)c1[nH]c(CSc2nnc(-c3ccc(OC)cc3)o2)c(C(=O)OCC)c1C	70.1	–	–	–
c1ccc2c(c1)ncn2CCCCOc1ccc2c(c1)CCC2	70	–	–	–
COc1ccc(-n2c(=O)/c(=C\c3cccs3)s/c2=C(/C#N)C(=O)N2CCN(C)CC2)cc1	89.8	–	–	–
COc1ccc(NC(=O)c2cc(-c3cc(C)ccc3O)n[nH]2)cc1Cl	78	–	–	–
COc1ccc(NC(=S)NNc2ccc([N+](=O)[O-])cc2S(=O)(=O)Nc2ccc(C)cc2C)cc1	–	?	–	–
COc1ccc(N=C2S/C(=C\c3ccc(OCC(=O)O)cc3)C(=O)N2CCc2c[nH]c3ccccc23)cc1	–	·	–	–
Cc1ccc(N=Nc2c(N)nn3c(N)c(C#N)c(C)nc23)cc1	73	–	–	–
CC(C)OC(=O)CSc1nnc(-c2ccc(Cl)cc2Cl)o1	–	–	–	–
O=C(CNC(=O)N1CC(=O)Nc2ccccc21)Nc1ccccc1	·	–	–	–
COc1ccc(-c2nc(N)ncc2-c2csc(C)n2)c(O)c1	73.2	–	–	–
O=C(N/N=C/c1c(O)ccc2ccccc12)c1[nH]ncc1Br	77.9	–	–	–
Cc1ccc(C)c(N2CCN(C(=O)c3ccc(NS(=O)(=O)c4c(C)noc4C)cc3)CC2)c1	72	–	–	–
C[C@H](CO)N1C[C@H](C)[C@@H](CN(C)CC2CC2)Oc2c(NS(=O)(=O)c3ccc(F)cc3)cccc2C1=O	·	·	–	–
Nc1nc(/C=C/c2ccc(F)cc2)nc(-c2ccccc2O)n1	79.9	–	–	–
CCCC1CCC(c2ccc(/C(N)=N/O)cc2)CC1 (configuration not stated)	81	–	–	–
O=C(CNC(=O)c1ccco1)OCc1cccc(Cl)c1	74	–	–	–
COc1ccc([N+](=O)[O-])c(S(=O)(=O)c2ccccc2)n1	106.5	–	–	–
SMILES	CHOP inh	Bfl-1 A1 inh	UPR XBP1 act	CHOP UPR activ
Cc1ccc2nc(-c3cccc(NS(C)(=O)=O)c3)cc(-c3ccccc3)c2c1	85	–	–	–
CC(C)NC(=O)c1cc(-c2ccco2)nn1-c1ccc(Cl)cc1	·	–	–	–
O=C(NNc1nc2c(F)cc(F)cc2s1)c1ccccc1	–	–	–	–
CC(=O)C1=C(C)Nc2cc(C(F)(F)F)ccc2S1	–	–	–	–
COc1ccc2nc(NC(=O)C3CCCN(S(=O)(=O)c4c(C)noc4C)C3)sc2c1 (configuration not stated)	75	–	–	–
C/C(=N\NC(=O)Nc1ccccc1)c1ccc2ccccc2c1	80	–	–	–
Cc1ccc(/C=N/Nc2nc(Cl)c(Cl)cc2Cl)s1	82.5	–	–	–
C=CCNC(=S)NCCCCC1NC(=S)N(CC=C)C1=O (configuration not stated)	–	–	–	–
O=C(c1cc(C2CC2)on1)N1CCN(C(c2ccccc2)c2ccccc2)CC1	–	–	–	–
